Assay results: ChEMBL document CHEMBL1148429, “Penicillin-derived inhibitors that simultaneously target both metallo- and serine-beta-lactamases” (Bioorg Med Chem Lett, 2004)
≈ marks a conversion by molar mass, not a printed value.

Key:
[1] = test system: Escherichia coli; assay: Synergic activity against IMP-1 beta lactamase produced by Escherichia coli in presence of Piperacillin and Tazobactam; S = susceptible; type: functional
Summary of the method: (§1)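 Synergy with piperacillin against metallo-β-lactamase-producing strains (IMP-1; SPM-1, VIM-1 or VIM-7 carriers). The initial screen used […] at a 1:1 antibiotic:inhibitor ratio. Inhibitor was tested with tazobactam or DVR-II-183 added as a serine β-lactamase inhibitor, or without one.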

[2] = target: T1, Metallo-beta-lactamase type 2 (Bacillus cereus, UniProt P14488); assay: Inhibition of class B (BCII) metallo-beta-lactamase representative enzyme
T1 sequence (P14488 whole entry): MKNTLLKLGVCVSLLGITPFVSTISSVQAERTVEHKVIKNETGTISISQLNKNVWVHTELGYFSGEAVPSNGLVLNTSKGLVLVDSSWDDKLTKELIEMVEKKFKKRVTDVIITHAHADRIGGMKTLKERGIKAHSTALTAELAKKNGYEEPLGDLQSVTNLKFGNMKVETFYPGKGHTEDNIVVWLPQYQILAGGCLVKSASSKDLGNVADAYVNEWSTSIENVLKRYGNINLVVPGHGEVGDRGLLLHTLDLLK
Summary of the method: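 BCII metallo-β-lactamase assay: inhibitor and enzyme incubated together for 4 min in 970 µL, then concentrated nitrocefin added to 1 mL final volume. IC50 determined from nitrocefin hydrolysis.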

[3] = target: Beta-lactamase L1 (Stenotrophomonas maltophilia, UniProt P52700); assay: Beta-Lactamase Inhibition of metallo-beta-lactamase representative class B (L1) enzyme
Sequence of Beta-lactamase L1 (P52700 whole entry): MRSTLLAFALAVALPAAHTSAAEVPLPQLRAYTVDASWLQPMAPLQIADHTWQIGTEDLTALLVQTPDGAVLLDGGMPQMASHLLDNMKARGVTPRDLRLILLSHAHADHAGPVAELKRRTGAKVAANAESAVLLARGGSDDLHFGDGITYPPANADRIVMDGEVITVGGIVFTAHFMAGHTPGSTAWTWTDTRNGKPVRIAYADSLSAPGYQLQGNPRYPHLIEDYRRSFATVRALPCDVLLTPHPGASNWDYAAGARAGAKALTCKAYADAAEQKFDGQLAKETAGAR
Summary of the method: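 For the metallo enzyme, inhibitor and enzyme were preincubated for 4 min. Concentrated nitrocefin was then added to give the final assay volume, and IC50 was determined.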

[4] = target: Beta-lactamase TEM (Escherichia coli) (UniProt P62593); assay: Beta-Lactamase inhibitory activity against representative class A (TEM-1) serine enzyme from Escherichia coli ATCC 35218 in presence of Piperacillin
Sequence of Beta-lactamase TEM (Escherichia coli) (P62593 whole entry): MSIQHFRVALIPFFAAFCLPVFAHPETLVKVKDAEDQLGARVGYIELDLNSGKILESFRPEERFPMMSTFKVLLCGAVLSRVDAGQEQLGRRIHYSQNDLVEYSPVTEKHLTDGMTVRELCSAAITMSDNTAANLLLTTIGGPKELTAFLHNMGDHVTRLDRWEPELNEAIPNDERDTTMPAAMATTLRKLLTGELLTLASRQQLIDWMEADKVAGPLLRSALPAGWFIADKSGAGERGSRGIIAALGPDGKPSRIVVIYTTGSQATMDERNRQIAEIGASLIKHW
Summary of the method: (§2)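 MIC of piperacillin against β-lactamase-producing strains, with the piperacillin concentration varied and the inhibitor held constant at […].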

[5] = test system: Staphylococcus aureus; assay: Antibacterial activity was determined against the Staphylococcus aureus ATCC 29213 in presence of Piperacillin; type: functional; summary of the method: as §2
[6] = target: Beta-lactamase (Escherichia coli K-12) (UniProt P00811)
Sequence of Beta-lactamase (Escherichia coli K-12) (P00811 whole entry): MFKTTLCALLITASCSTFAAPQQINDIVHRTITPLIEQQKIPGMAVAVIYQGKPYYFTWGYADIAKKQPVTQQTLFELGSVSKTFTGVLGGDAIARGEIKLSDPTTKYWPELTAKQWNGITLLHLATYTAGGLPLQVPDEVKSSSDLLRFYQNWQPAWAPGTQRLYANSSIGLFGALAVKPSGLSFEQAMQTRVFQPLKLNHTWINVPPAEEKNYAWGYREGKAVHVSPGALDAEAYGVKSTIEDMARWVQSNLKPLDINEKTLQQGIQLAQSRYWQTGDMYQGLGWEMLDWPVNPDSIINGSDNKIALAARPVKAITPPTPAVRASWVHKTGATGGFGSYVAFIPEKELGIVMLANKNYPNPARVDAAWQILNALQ

[7] = test system: Pseudomonas aeruginosa; assay: Synergistic activity against SPM-1 beta lactamase produced by Pseudomonas aeruginosa in presence of Piperacillin and Tazobactam; R = Resistant
[8] = test system: Pseudomonas aeruginosa; assay: Synergistic activity against VIM-7 beta lactamase produced by Pseudomonas aeruginosa in presence of Piperacillin and Tazobactam; R = Resistant
[9] = test system: Pseudomonas aeruginosa; assay: Synergistic activity against VIM-1 beta lactamase produced by Pseudomonas aeruginosa in presence of Piperacillin and Tazobactam; R = Resistant
[10] = target: Beta-lactamase TEM (Escherichia coli, UniProt P62593); assay: Beta-Lactamase inhibitory activity against representative class A (TEM-1) serine enzyme
Sequence of Beta-lactamase TEM (P62593 whole entry): as the sequence (P62593 whole entry) above
Summary of the method: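 Serine β-lactamase assay: inhibitor preincubated with enzyme for 4 min in 100 µL, then an aliquot transferred into dilute nitrocefin substrate (1 mL final). IC50 is expressed as the inhibitor concentration in the 100 µL incubation, from multiple experiments.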

[11] = test system: Escherichia coli; assay: Synergic activity against IMP-1 beta lactamase produced by Escherichia coli in presence of piperacillin (1:1) and compound 5c; S = susceptible; type: functional; summary of the method: as §1
[12] = test system: Escherichia coli; assay: Synergic activity against IMP-1 beta lactamase produced by Escherichia coli in presence of piperacillin (1:1); R = Resistant; type: functional
[13] = test system: Pseudomonas aeruginosa; assay: Synergistic activity against VIM-7 beta lactamase produced by Pseudomonas aeruginosa presence of piperacillin (1:1); R = Resistant
[14] = test system: Pseudomonas aeruginosa; assay: Synergistic activity against VIM-1 beta lactamase produced by Pseudomonas aeruginosa presence of piperacillin (1:1); R = Resistant
[15] = test system: Pseudomonas aeruginosa; assay: Synergistic activity against SPM-1 beta lactamase produced by Pseudomonas aeruginosa in presence of piperacillin (1:1); R = Resistant
[16] = test system: Pseudomonas aeruginosa; assay: Synergistic activity against VIM-7 beta lactamase produced by Pseudomonas aeruginosa presence of piperacillin (1:1) and compound 5c; R = Resistant
[17] = test system: Pseudomonas aeruginosa; assay: Synergistic activity against VIM-1 beta lactamase produced by Pseudomonas aeruginosa presence of piperacillin (1:1) and compound 5c; S = susceptible
[18] = test system: Pseudomonas aeruginosa; assay: Synergistic activity against SPM-1 beta lactamase produced by Pseudomonas aeruginosa in presence of piperacillin (1:1) and compound 5c; S = susceptible
[19] = Synergic activity of compound was determined against IMP-1 beta lactamase produced by Escherichia coli; type: functional; summary of the method: as §1
[20] = target: Beta-lactamase TEM (Escherichia coli) (UniProt P62593); assay: Beta-Lactamase inhibitory activity against represent active class A (TEM-1) serine enzyme from Escherichia coli ATCC 35218
[21] = test system: Staphylococcus aureus; assay: Antibacterial activity was determined against the Staphylococcus aureus ATCC 29213; type: functional
[22] = Synergistic activity of compound was determined against […]; type: functional, plasmodium aeruginosa; settings: Pseudomonas aeruginosa; summary of the method: as §1
[23] = Synergistic activity of compound was determined against SPM-1 beta lactamase produced by Pseudomonas aeruginosa
[24] = Synergistic activity of compound was determined against VIM-7 beta lactamase produced by Pseudomonas aeruginosa

| Structure (SMILES) | IC50 [2] | IC50 [3] | MIC [4] | MIC [5] | MIC [6] | IC50 [10] | further results |
| --- | --- | --- | --- | --- | --- | --- | --- |
| CC1(C)[C@H](C(=O)O)N2C(=O)[C@H](CS)[C@H]2S1(=O)=O | 12 µM | 0.3 µM | 32 µg/mL | 4 µg/mL | 0.5 µg/mL (≈ 1.79 µM) | – | Activity [1]: Susceptible; Activity [7]: Resistant; Activity [8]: Resistant; Activity [9]: Resistant |
| CC1(C)S[C@@H]2[C@H](CS)C(=O)N2[C@H]1C(=O)O | 2.9 µM | 32.1 µM | > 128 µg/mL | 2 µg/mL | 2 µg/mL (≈ 8.09 µM) | 601 µM | Activity [1]: Susceptible; Activity [7]: Resistant; Activity [8]: Resistant; Activity [9]: Resistant |
| CC1(C)S[C@@H]2[C@H](CO)C(=O)N2[C@H]1C(=O)O | > 200 µM | > 200 µM | > 128 µg/mL | 4 µg/mL | 4 µg/mL (≈ 17.3 µM) | 752 µM | – |
| C[C@@]1(COC(=O)Cc2ccc(O)c(O)c2)S[C@@H]2/C(=C\c3ccccn3)C(=O)N2[C@H]1C(=O)O | – | – | – | – | – | – | Activity [11]: Susceptible; Activity [12]: Resistant; Activity [13]: Resistant; Activity [14]: Resistant; Activity [15]: Resistant; Activity [16]: Resistant; Activity [17]: Susceptible; Activity [18]: Susceptible |
| CCN1CCN(C(=O)N[C@@H](C(=O)N[C@@H]2C(=O)N3[C@@H]2SC(C)(C)[C@@H]3C(=O)O)c2ccccc2)C(=O)C1=O [PIPERACILLIN] | – | – | – | – | – | – | MIC [19]: > 128 µg/mL; MIC [20]: > 128 µg/mL; MIC [21]: 8 µg/mL (≈ 15.5 µM); MIC [22]: > 128 µg/mL; MIC [23]: > 128 µg/mL; MIC [24]: > 128 µg/mL |
| CC1(C)S[C@@H]2[C@@H](CO)C(=O)N2[C@H]1C(=O)O | > 200 µM | > 200 µM | > 128 µg/mL | 8 µg/mL | 4 µg/mL (≈ 17.3 µM) | 275 µM | – |
| CC1(C)[C@H](C(=O)O)N2C(=O)[C@H](S)[C@H]2S1(=O)=O | 106 µM | 7.6 µM | > 128 µg/mL | 8 µg/mL | 2 µg/mL (≈ 7.54 µM) | 69.2 µM | – |
